Screens from PubChem BioAssay.
An excerpt weighted towards active compounds, which were near 4.3% of everything screened.
Rin1 Abl inh = human Rin1-Abl interaction inhibition | inhibition, % at 7.35 µM | actives 0.4% (n = 360,000) | TR-FRET Rin1/Abl binding, biochemical; in the data active means inhibition above about 5%, passing the limit was not always enough
RBBP9 inhibitor = human RBBP9 hydrolase inhibition; actives 0.2% (n = 220,000); recombinant RBBP9, FP-Rh probe fluorescence polarization; AID 1515; O75884; inhibition, % at 7.94 µM;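 active means inhibition above the campaign mean of all tested compounds plus 3 SD, cut at about 14% in these data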;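 further: plate controls were DMSO wells with RBBP9 for no effect and wells lacking RBBP9 protein for full effect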
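System: RBBP9 protein | Quantity: 2.5 µM RBBP9 dispensing solution, before mixing | Reagent: FP-Rh probe, 375 nM dispensing solution | Timing: Enzyme-compound preincubation 30 min, then probe labeling 45 min, 25 °C | Measured by: Fluorescence polarization | Read-out: % inhibition | Replication: One well per compound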
UBC13 inh = inhibitors of human UBC13 polyubiquitin chain formation; P61088; TR-FRET; inhibition, % at 20 µM; actives 0.47% (n = 330,000); AID 485273; in the data active means inhibition above about 45%, passing the limit was not always enough
ALR H2O2 inh = inhibitors of human sulfhydryl oxidase ALR | purified ALR, DTT oxidation, H2O2 HRP-luminol luminescence | actives 3.8% (n = 290,000) | inhibition, % (concentration not given with the values) | P55789 | AID 485317;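 active means mean replicate inhibition above about 79%, with every replicate also reaching it, limit read from the data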
UBC9 SUMO inh = inhibitors of human SUMOylation (UBC9); P63279; HTRF SUMOylation assay, SAE1/SAE2 + UBC9, in vitro; inhibition, % at 35 µM; actives 0.36% (n = 290,000); AID 2006; in the data active means inhibition above about 50%, passing the limit was not always enough
PREPL inhibitor = inhibits the human prolyl oligopeptidase-like enzyme; actives 0.68% (n = 320,000); Q4J6C6; recombinant PREPL, fluorescence polarization activity-based probe; inhibition, % at 5.96 µM; in the data active means inhibition above about 43%;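 further: 0% = enzyme with DMSO and 100% = wells lacking enzyme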
Rin1 Abl conf = confirmation of inhibitors of human Rin1-Abl interaction. TR-FRET Rin1-Abl binding, purified proteins. inhibition, % at 7.35 µM. shares compounds with Rin1 Abl inh. actives 49% (n = 1,300)
GFP quench = counter-screen for Rin1-Abl inhibitors: GFP fluorescence quenchers; shares compounds with Rin1 Abl inh; inhibitors/quenchers counterscreen; inhibition, % at 6.75 µM; actives 8.5% (n = 1,300);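 further: ABL1-eGFP fusion protein alone without its partner RIN1-SBP; 0% = protein with vehicle and 100% = wells lacking protein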
* marks the source's active call; other numbers are inactive results; . = not tested or not shown. Unless noted, no stated cut-off is given here; in the data, active means inhibition above about 6.5%; inactive means the rest.

SMILES | Rin1 Abl inh | RBBP9 inhibitor | UBC13 inh | ALR H2O2 inh | UBC9 SUMO inh | PREPL inhibitor | Rin1 Abl conf | GFP quench
O=C(O)c1ccc(COc2ccccc2Cl)cc1 | 5.0* | 5 | -14 | -3 | 14 | 11 | 0 | 0
CCCCCCCCNCCS(=O)(=O)NCc1ccc(OC)cc1 | 4 | . | . | . | . | . | . | .
COc1ccc(CC(=O)c2ccc(OC3OC(CO)C(O)C(O)C3O)cc2O)cc1 (centres undefined) | 3 | . | -1 | 19 | 21 | 3 | . | .
CCn1nc(NS(=O)(=O)c2ccc([N+](=O)[O-])cc2)c2cc3cccc(C)c3nc21 | 2 | . | -10 | 44 | -4 | 7 | . | .
CCCc1cc(=O)[nH]c(SCC(=O)NC2CCCCCCC2)n1 | 9.1* | . | 2 | -2 | . | 8 | 1 | -1
CCN(CC)C(=O)CSc1nc(COc2ccccc2)nc2ccccc12 | 42* | . | 6 | 45 | 7 | 5 | 37* | 0
COc1ccc(C2c3[nH]c4ccccc4c3C[C@H]3C(=O)N(c4ccccc4C(=O)N4CCC[C@@H]4C(=O)O)C(=O)N23)cc1 (some centres undefined) | -3 | . | -17 | . | . | 0 | . | .
C/C(=N\OC(=O)Nc1ccccc1)c1ccc(C)cc1 | 6.4* | . | 0 | -3 | . | 0 | -1 | 0
CC1(C(=O)Nc2ccccc2)Cc2c(-c3cccc(C(N)=O)c3)ccnc2O1 (centres undefined) | 14* | . | . | . | . | . | 15* | -1
